Screening results from PubChem.
Only a selection was taken, and hits are over-represented in it overall.
IDH1 mut inh: inhibitors of IDH1 R132H reductase, primary screen, biochemical, plate reader, single point. 70,000 compounds, 0.18% hits. inhibition, % at 10 µM. diaphorase/resazurin fluorescence, 60 min. AID 624101, 2012. Isocitrate dehydrogenase [NADP] cytoplasmic (Homo sapiens), O75874; in the data active means inhibition above about 34%; inconclusive means no clear call, values can overlap the other calls; inactive means below about 11%;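 further: 0% = DMSO and 100% = no enzyme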
T cruzi growth: T. cruzi intracellular proliferation inhibitors, primary screen, cell-based, beta-gal Tulahuen parasites, NIH3T3 host, luminescence; 77,000 compounds, 5.9% hits; T. cruzi beta-gal in NIH3T3, GalScreen luminescence, 90 h; inhibition, % at 8.34 µM;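 active means mean inhibition above about 93%, with at least 55% of replicates each passing it, limit read from the data, passing the limit was not always enough; inconclusive means only one of those two conditions holds; inactive means neither condition holds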
KDM4C inh: inhibitors of GASC-1 (KDM4C) histone demethylase, primary screen, biochemical, single concentration HTS. GST-KDM4C 2-372, H3K9me3 peptide, LANCE TR-FRET. inhibition, % at 12.5 µM. 96,000 compounds, 0.15% hits. AID 720574, 2013;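 active means mean replicate inhibition above about 25%, with at least 55% of replicates also reaching it, limit read from the data, passing the limit was not always enough; inconclusive means only one of those two conditions met; inactive means neither condition met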
Target sequence (Q9H3R0 2-372 limits assumed): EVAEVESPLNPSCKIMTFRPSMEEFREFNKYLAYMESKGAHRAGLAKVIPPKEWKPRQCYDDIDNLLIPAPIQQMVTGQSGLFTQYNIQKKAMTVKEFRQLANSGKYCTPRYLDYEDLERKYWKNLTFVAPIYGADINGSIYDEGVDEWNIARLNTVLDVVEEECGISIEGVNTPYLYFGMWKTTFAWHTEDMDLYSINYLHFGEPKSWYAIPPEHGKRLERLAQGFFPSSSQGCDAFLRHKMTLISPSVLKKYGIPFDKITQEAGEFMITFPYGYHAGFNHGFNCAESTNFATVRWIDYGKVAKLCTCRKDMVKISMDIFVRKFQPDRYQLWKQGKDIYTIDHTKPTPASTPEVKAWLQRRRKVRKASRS
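reagent = H3K9me3 peptide substrate, Fe(II), 2-oxoglutarate | system = GST-tagged GASC-1 (JMJD2C) catalytic fragment, aa 2-372 | amount = enzyme final amount 10 nM | read-out = Fall in 671/618 emission ratio as inhibition | medium = HEPES buffer, pH 7.5, plus ascorbate | schedule = 30 min reaction, 60 min detection, RT | measured by = LANCE TR-FRET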
Starred values were filed as active, the others as inactive; ? = inconclusive; nt = no result shown; ! = repeats disagree.

SMILES | IDH1 mut inh | T cruzi growth | KDM4C inh
O=C(NC1CCCC1)N1CCCCN2[C@H](C1)[C@H](c1ccc(-c3ccncc3)cc1)[C@@H]2CO | nt | -5.4 | -1.3
COc1ccccc1C(=O)Nc1ccc2c(c1)OC[C@H](C)NC[C@@H](C)[C@@H](OC)CN(C)C2=O | ? | -55.1 | 68.1*
C[C@H](CO)N1C[C@H](C)[C@H](CN(C)C(=O)Nc2ccc(C(F)(F)F)cc2)Oc2c(NC(=O)CCCCCC(=O)Nc3ccccc3N)cccc2C1=O | -0.1 | nt | -0.5
O=S(=O)(c1ccccc1)N1CCCCN2[C@H](C1)[C@H](c1ccc(-c3cncnc3)cc1)[C@@H]2CO | nt | 88.0 | -2.0
CC(C)NC(=O)N(C)C[C@H]1Oc2ccc(NC(=O)CCN3CCOCC3)cc2CC(=O)N([C@@H](C)CO)C[C@H]1C | 2.1 | nt | -1.0
COc1ccccc1-c1ccc([C@@H]2[C@H](CO)N3CCCCN(C(=O)CN4CCOCC4)C[C@@H]23)cc1 | nt | 55.6 | -3.8
C[C@@H]1CN([C@@H](C)CO)C(=O)c2cc(-c3cncnc3)cnc2O[C@@H]1CN(C)C(=O)Nc1ccc2c(c1)OCO2 | -0.9 | 44.3 | 1.6
COc1ccc(-c2ccc([C@H]3[C@@H](CO)N(C(=O)C4CC4)[C@H]3C#N)cc2)cc1 | -0.9 | 43.0 | 0.8
CC(C)NC(=O)N[C@H]1CC[C@H](CCNC(=O)C2CCC2)O[C@H]1CO | 0.4 | nt | 26.5*
N#C[C@H]1N[C@H](CO)[C@@H]1c1ccc(-c2cccc(F)c2)cc1 | nt | 45.1 | -0.3
O=C(C[C@H]1CC[C@H]2[C@@H](COC[C@H](O)CN2C(=O)Nc2ccc(Cl)cc2)O1)NCCc1ccncc1 | nt | 78.1 | 0.0
CN([NH2+][O-])c1cc(O)ccc1O | 69.3* | nt | nt
COc1cccc(C#Cc2ccc3c(c2)[C@@H]2[C@@H](CCN2S(=O)(=O)c2ccccc2)[C@H](CO)N3)c1 | nt | nt | -3.7
Cc1ccc(S(=O)(=O)NCC[C@H]2CC[C@@H](NC(=O)c3cccc(F)c3)[C@@H](CO)O2)cc1 | 0.9 | 1.2 | 44.4*
O=C(Nc1ccccc1)[C@@H]1[C@@H](CO)[C@@H]2Cn3c(cccc3=O)[C@@H]2N1CC1CC1 | nt | 23.8 | 2.4
CO[C@H]1CN(C)C(=O)c2ccc(NS(=O)(=O)c3ccc(Cl)cc3)cc2OC[C@@H](C)NC[C@H]1C | 93.4* | 88.7 | 79.9*
COc1ccccc1-c1ccc([C@@H]2[C@@H](C#N)N(C(=O)CN(C)C)[C@H]2CO)cc1 | nt | 57.9 | 0.8
Cc1ccc(S(=O)(=O)N[C@H]2CC[C@H](CCNC(=O)C3CCCCC3)O[C@H]2CO)cc1 | 66.9* | 2.6 | 71.6*
O=C1CN(S(=O)(=O)Cc2ccccc2)C[C@@H]2[C@@H](c3ccc(C#Cc4cccnc4)cc3)[C@H](CO)N12 | nt | nt | 0.3
CCCNC(=O)Nc1ccc2c(c1)OC[C@@H](C)N(C(=O)C1CCC1)C[C@@H](C)[C@@H](OC)CN(C)C2=O | 84.7* | 22.6 | 61.6*
CC(C)C#Cc1ccc2c(c1)O[C@@H](CN(C)Cc1ccncc1)[C@H](C)CN([C@@H](C)CO)S2(=O)=O | 3.1 | 121.2* | -0.8
CN(C)c1ccc2c(c1)[C@H]1C[C@H](CC(=O)NCc3ccccn3)O[C@H](CO)[C@H]1O2 | -3.5 | -0.3 | 34.0*
C[C@H](CO)N1C[C@H](C)[C@@H](CN(C)C(=O)Nc2ccc(C(F)(F)F)cc2)OCCCC[C@H](C)Oc2ccc(NC(=O)Nc3ccc(F)cc3)cc2C1=O | 0.9 | 118.9* | -3.4
CCNS(=O)(=O)c1cc(-c2nnc(Nc3ccc(NC(C)=O)cc3)c3ccccc23)ccc1C | -0.3 | nt | nt
O=C(C[C@@H]1C[C@H]2c3cc(NC(=O)NC4CCCCC4)ccc3O[C@H]2[C@H](CO)O1)NCc1ccccn1 | 101.5* | nt | 87.9*
SMILES | IDH1 mut inh | T cruzi growth | KDM4C inh
Cc1nc(-c2ccccc2)sc1C(=O)C1C(=O)C(=O)N(CCN(C)C)C1c1ccc(Cl)cc1 (stereo not given) | -0.3 | nt | nt
O=C(C[C@@H]1C=C[C@H](NS(=O)(=O)c2ccc(F)cc2)[C@@H](CO)O1)N1CCN(c2ccccc2)CC1 | -0.3 | -19.6 | 1.7
Cc1ccc(S(=O)(=O)NCC[C@@H]2CC[C@@H](NC(=O)c3cccc(F)c3)[C@@H](CO)O2)cc1 | -0.5 | 21.9 | 0.3
C[C@H](CO)N1C[C@H](C)[C@H](CN(C)Cc2ccc(-c3ccccc3)cc2)Oc2ccc(NC(=O)Cn3cnnn3)cc2CC1=O | -1.2 | 31.1 | 12.0
CCCC#Cc1ccc([C@@H]2[C@@H](CO)N(C(=O)C3CCCCC3)[C@H]2C#N)cc1 | nt | 88.6 | -1.4
CC(C)CC#Cc1ccc2c(c1)O[C@@H](CN(C)C(=O)NC(C)C)[C@@H](C)CN([C@H](C)CO)S2(=O)=O | -4.1 | 50.9 | 0.2
C[C@@H]1CN([C@H](C)CO)S(=O)(=O)c2ccc(-c3cccc(F)c3)cc2O[C@H]1CN(C)C(=O)c1cccc(F)c1 | -14.8 | 82.7 | -1.2
C[C@@H]1CN([C@@H](C)CO)C(=O)c2cccc(NC(=O)Nc3ccc(C(F)(F)F)cc3)c2O[C@@H]1CN(C)S(=O)(=O)c1ccc(Cl)cc1 | -0.4 | 106.9* | 2.8
N#Cc1cccc(-c2ccc(C3[C@H]4CNC[C@@H]3N4S(=O)(=O)c3ccc(F)cc3)cc2)c1 (stereo not given in full) | nt | nt | 34.7*!
O=C(OCC1OC(Oc2ccc(O)cc2COC(=O)C2(O)C(O)CCC(=O)C2O)C(O)C(O)C1O)c1ccccc1 (stereo not given) | 36.1* | nt | nt
CCCC#Cc1ccc2c(c1)O[C@@H](CN(C)C)[C@@H](C)CN([C@H](C)CO)S2(=O)=O | 58.7* | 53.7 | 53.2*
Cc1noc(C)c1S(=O)(=O)N(C)C[C@H]1OCCCC[C@H](C)Oc2ccc(NC(=O)Nc3ccc(C(F)(F)F)cc3)cc2C(=O)N([C@H](C)CO)C[C@@H]1C | nt | 102.1* | 0.8
COc1cccc(-c2ccc3c(c2)O[C@@H](CN(C)C(=O)C2CCOCC2)[C@@H](C)CN([C@@H](C)CO)S3(=O)=O)c1 | -0.3 | nt | 0.3
COc1ccc(NC(=O)Nc2ccc3c(c2)[C@H]2C[C@@H](CC(=O)N(C)C)O[C@H](CO)[C@H]2O3)cc1 | 0.1 | 20.1 | -1.3
C[C@@H](O)C#Cc1ccc2c(c1)O[C@H](CN(C)Cc1cccnc1)[C@@H](C)CN([C@@H](C)CO)S2(=O)=O | nt | 67.2 | nt
Cc1ccc(S(=O)(=O)N[C@H]2CC[C@H](CCNC(=O)C3CCCCC3)O[C@@H]2CO)cc1 | 0.5 | 82.6 | 0.2
COc1ccccc1C#Cc1cnc2c(c1)C(=O)N([C@H](C)CO)C[C@H](C)[C@@H](CN(C)C(=O)CN(C)C)O2 | -0.1 | -21.1 | 1.3
COc1cccc(NC(=O)N[C@@H]2C=C[C@@H](CC(=O)N3CCCCC3)O[C@@H]2CO)c1 | nt | nt | 34.0*
C[C@@H]1CCCCO[C@H](CN(C)CC2CCCCC2)[C@@H](C)CN([C@H](C)CO)C(=O)c2cc(NC(=O)Nc3ccc(F)cc3)ccc2O1 | -0.5 | 39.4 | 0.5
COc1ccc(C#Cc2ccc([C@@H]3[C@H](CO)N4CCCCN(C(=O)Nc5ccccc5)C[C@@H]34)cc2)cc1 | nt | 78.4 | -2.9
COc1ccc(S(=O)(=O)Nc2ccc3c(c2)C(=O)N([C@@H](C)CO)C[C@@H](C)[C@@H](CN(C)C(=O)Nc2cccc4ccccc24)O3)cc1 | 1.7 | -107.5 | 0.0
COC(=O)C[C@H]1CC[C@@H]2[C@H](COC[C@H](O)CN2C(=O)Nc2cccc(F)c2)O1 | nt | -107.5 | 0.5
